According to ChEMBL document CHEMBL1687757, “Many chromosomal genes modulate MarA-mediated multidrug resistance in Escherichia coli” (2010):

What follows are compounds tested on Escherichia coli (assay: Antibacterial activity against marA-overproducing Escherichia coli CR1000 harboring inactivated damX gene assessed as MarA-mediated multidrug resistance level by measuring fold decrease in MIC relative to MarA-deficient Escherichia coli CR2000).
Type: functional
Set-up: scale not given: the % may be the effect or the level left
In short: (§1)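 Each inactivated gene was transferred into both the ΔmarR (CR1000) and the ΔmarRA (CR2000) BW25113 backgrounds. Each derivative was grown overnight in LB and tested by Etest on Mueller-Hinton plates, read after 20 h at 37°C, against cefoxitin, norfloxacin, chloramphenicol and minocycline. The MarA-mediated level compares the MIC in the ΔmarR derivative with the MIC in the matching ΔmarRA derivative.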

| Compound | Activity [%] |
| --- | --- |
| CN(C)c1ccc(O)c2c1C[C@H]1C[C@H]3[C@H](N(C)C)C(O)=C(C(N)=O)C(=O)[C@@]3(O)C(O)=C1C2=O [MINOCYCLINE] | 30 |

These compounds were tested on Escherichia coli (assay: Antibacterial activity against marA-overproducing Escherichia coli CR1000 harboring inactivated metV gene assessed as MarA-mediated multidrug resistance level by measuring fold change in MIC relative to MarA-deficient Escherichia coli CR2000).
Type: functional
In short: as §1

| Compound | Activity [%] |
| --- | --- |
| CN(C)c1ccc(O)c2c1C[C@H]1C[C@H]3[C@H](N(C)C)C(O)=C(C(N)=O)C(=O)[C@@]3(O)C(O)=C1C2=O [MINOCYCLINE] | 65 |

What follows are compounds tested on Escherichia coli (assay: Antibacterial activity against marA-overproducing Escherichia coli CR1000 harboring inactivated acrB gene assessed as MarA-mediated multidrug resistance level by measuring fold decrease in MIC relative to MarA-deficient Escherichia coli CR2000).
Type: functional
Set-up: scale not given: the % may be the effect or the level left
In short: as §1

| Compound | Activity [%] |
| --- | --- |
| CN(C)c1ccc(O)c2c1C[C@H]1C[C@H]3[C@H](N(C)C)C(O)=C(C(N)=O)C(=O)[C@@]3(O)C(O)=C1C2=O [MINOCYCLINE] | 40 |

Each compound was assayed on Escherichia coli (assay: Antibacterial activity against marA-overproducing Escherichia coli CR1000 harboring inactivated degP gene assessed as MarA-mediated multidrug resistance level by measuring fold change in MIC relative to MarA-deficient Escherichia coli CR2000).
Type: functional
In short: as §1

| Compound | Activity [%] |
| --- | --- |
| CN(C)c1ccc(O)c2c1C[C@H]1C[C@H]3[C@H](N(C)C)C(O)=C(C(N)=O)C(=O)[C@@]3(O)C(O)=C1C2=O [MINOCYCLINE] | 100 |

The compounds below were run on Escherichia coli (assay: Antibacterial activity against marA-overproducing Escherichia coli CR1000 harboring inactivated metL gene assessed as MarA-mediated multidrug resistance level by measuring fold change in MIC relative to MarA-deficient Escherichia coli CR2000).
Type: functional
In short: as §1

| Compound | Activity [%] |
| --- | --- |
| CN(C)c1ccc(O)c2c1C[C@H]1C[C@H]3[C@H](N(C)C)C(O)=C(C(N)=O)C(=O)[C@@]3(O)C(O)=C1C2=O [MINOCYCLINE] | 100 |

The compounds below were run on Escherichia coli (assay: Antibacterial activity against marA-overproducing Escherichia coli CR1000 harboring inactivated recD gene assessed as MarA-mediated multidrug resistance level by measuring fold change in MIC relative to MarA-deficient Escherichia coli CR2000).
Type: functional
In short: as §1

| Compound | Activity [%] |
| --- | --- |
| CN(C)c1ccc(O)c2c1C[C@H]1C[C@H]3[C@H](N(C)C)C(O)=C(C(N)=O)C(=O)[C@@]3(O)C(O)=C1C2=O [MINOCYCLINE] | 65 |

Each compound was assayed on Escherichia coli (assay: Antibacterial activity against marA-overproducing Escherichia coli CR1000 harboring inactivated mhpT gene assessed as MarA-mediated multidrug resistance level by measuring fold change in MIC relative to MarA-deficient Escherichia coli CR2000).
Type: functional
In short: as §1

| Compound | Activity [%] |
| --- | --- |
| CN(C)c1ccc(O)c2c1C[C@H]1C[C@H]3[C@H](N(C)C)C(O)=C(C(N)=O)C(=O)[C@@]3(O)C(O)=C1C2=O [MINOCYCLINE] | 100 |

What follows are compounds tested on Escherichia coli (assay: Antibacterial activity against marA-overproducing Escherichia coli CR1000 harboring inactivated pcnB gene assessed as MarA-mediated multidrug resistance level by measuring fold decrease in MIC relative to MarA-deficient Escherichia coli CR2000).
Type: functional
Set-up: scale not given: the % may be the effect or the level left
In short: as §1

| Compound | Activity [%] |
| --- | --- |
| CN(C)c1ccc(O)c2c1C[C@H]1C[C@H]3[C@H](N(C)C)C(O)=C(C(N)=O)C(=O)[C@@]3(O)C(O)=C1C2=O [MINOCYCLINE] | 30 |

The compounds below were run on Escherichia coli (assay: Antibacterial activity against marA-overproducing Escherichia coli CR1000 harboring inactivated cspGp gene assessed as MarA-mediated multidrug resistance level by measuring fold change in MIC relative to MarA-deficient Escherichia coli CR2000).
Type: functional
In short: as §1

| Compound | Activity [%] |
| --- | --- |
| CN(C)c1ccc(O)c2c1C[C@H]1C[C@H]3[C@H](N(C)C)C(O)=C(C(N)=O)C(=O)[C@@]3(O)C(O)=C1C2=O [MINOCYCLINE] | 75 |

The compounds below were run on Escherichia coli (assay: Antibacterial activity against marA-overproducing Escherichia coli CR1000 harboring inactivated crp gene assessed as MarA-mediated multidrug resistance level by measuring fold change in MIC relative to MarA-deficient Escherichia coli CR2000).
Type: functional
In short: as §1

| Compound | Activity [%] |
| --- | --- |
| CN(C)c1ccc(O)c2c1C[C@H]1C[C@H]3[C@H](N(C)C)C(O)=C(C(N)=O)C(=O)[C@@]3(O)C(O)=C1C2=O [MINOCYCLINE] | 38 |

Each compound was assayed on Escherichia coli (assay: Antibacterial activity against marA-overproducing Escherichia coli CR1000 harboring inactivated appA gene assessed as MarA-mediated multidrug resistance level by measuring fold change in MIC relative to MarA-deficient Escherichia coli CR2000).
Type: functional
In short: as §1

| Compound | Activity [%] |
| --- | --- |
| CN(C)c1ccc(O)c2c1C[C@H]1C[C@H]3[C@H](N(C)C)C(O)=C(C(N)=O)C(=O)[C@@]3(O)C(O)=C1C2=O [MINOCYCLINE] | 100 |

The compounds below were run on Escherichia coli (assay: Antibacterial activity against marA-overproducing Escherichia coli CR1000 harboring inactivated alx gene assessed as MarA-mediated multidrug resistance level by measuring fold change in MIC relative to MarA-deficient Escherichia coli CR2000).
Type: functional
In short: as §1

| Compound | Activity [%] |
| --- | --- |
| CN(C)c1ccc(O)c2c1C[C@H]1C[C@H]3[C@H](N(C)C)C(O)=C(C(N)=O)C(=O)[C@@]3(O)C(O)=C1C2=O [MINOCYCLINE] | 65 |

These compounds were tested on Escherichia coli (assay: Antibacterial activity against marA-overproducing Escherichia coli CR1000 harboring inactivated acrA gene assessed as MarA-mediated multidrug resistance level by measuring fold decrease in MIC relative to MarA-deficient Escherichia coli CR2000).
Type: functional
Set-up: scale not given: the % may be the effect or the level left
In short: as §1

| Compound | Activity [%] |
| --- | --- |
| CN(C)c1ccc(O)c2c1C[C@H]1C[C@H]3[C@H](N(C)C)C(O)=C(C(N)=O)C(=O)[C@@]3(O)C(O)=C1C2=O [MINOCYCLINE] | 40 |

What follows are compounds tested on Escherichia coli (assay: Antibacterial activity against marA-overproducing Escherichia coli CR1000 harboring inactivated cyaA gene assessed as MarA-mediated multidrug resistance level by measuring fold decrease in MIC relative to MarA-deficient Escherichia coli CR2000).
Type: functional
Set-up: scale not given: the % may be the effect or the level left
In short: as §1

| Compound | Activity [%] |
| --- | --- |
| CN(C)c1ccc(O)c2c1C[C@H]1C[C@H]3[C@H](N(C)C)C(O)=C(C(N)=O)C(=O)[C@@]3(O)C(O)=C1C2=O [MINOCYCLINE] | 32 |
